Results published in ChEMBL document CHEMBL1135992, “Quantitative structure-activity relationship analysis of functionalized amino acid anticonvulsant agents using k nearest neighbor and simulated annealing PLS methods” (2002).

Columns and labels:
Format in all cases: functional
Mus musculus [1] = assay: Anticonvulsant activity in mice following i.p. treatment and Maximal Electroshock Seizure (MES) test.
Procedure, shortened: (§1)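 Mice (18–25 g) received the compound ip as a suspension in 0.5% (w/v) methylcellulose in water. A 60-cycle alternating current of 50 mA was applied for 0.2 s. Protection was defined as abolition of the hindlimb tonic extensor component. […] ED50 and 95% confidence interval were calculated by Finney's methods.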

Mus musculus [2] = assay: In vivo anticonvulsant activity in male albino mice using the maximal electroshock (MES) test after intraperitoneal administration; value ranges from 34.9-54.3; settings: ip
Procedure, shortened: (§2)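 Mice (18–25 g) received the test agent intraperitoneally as a suspension in 0.5% (w/v) methylcellulose in water. A 60-cycle alternating current at 50 mA was applied for 0.2 s, and protection meant abolition of the hindlimb tonic extensor component. The ED50 was determined at the time of peak effect in groups of at least eight mice. At least two doses fell between 100% and 0% protection, and the 95% confidence interval was calculated by Finney's method.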

Mus musculus [3] = assay: In vivo anticonvulsant activity in male albino mice using the maximal electroshock seizure(MES) test upon intraperitoneal administration, expressed as logarithm of effective dose; procedure, shortened: as §2
Mus musculus [4] = assay: In vivo anticonvulsant activity in male albino mice using the maximal electroshock (MES) test after intraperitoneal administration (exp 2); settings: ip; procedure, shortened: as §1
Mus musculus [5] = assay: In vivo anticonvulsant activity in male albino mice using the maximal electroshock (MES) test after intraperitoneal administration (exp 1); settings: ip; procedure, shortened: as §1
Mus musculus [6] = assay: In vivo anticonvulsant activity in male albino mice using the maximal electroshock seizure(MES) test upon intraperitoneal administration (exp 1); settings: ip; procedure, shortened: as §1
Mus musculus [7] = assay: In vivo anticonvulsant activity in male albino mice using the maximal electroshock seizure(MES) test upon intraperitoneal administration (exp 2); settings: ip; procedure, shortened: as §1
Mus musculus [8] = assay: In vivo anticonvulsant activity in male albino mice using the maximal electroshock seizure(MES) test upon intraperitoneal administration, expressed as logarithm of effective dose; value ranges from 2.58 to 3.06; procedure, shortened: as §2
Mus musculus [9] = assay: In vivo anticonvulsant activity in male albino mice using the maximal electroshock (MES) test after intraperitoneal administration; value ranges from 85.7-151; settings: ip
Mus musculus [10] = assay: In vivo anticonvulsant activity in male albino mice using the maximal electroshock seizure(MES) test upon intraperitoneal administration; value ranges from 15 to 19; settings: ip
Mus musculus [11] = assay: In vivo anticonvulsant activity in male albino mice using the maximal electroshock seizure(MES) test upon intraperitoneal administration; value ranges from 46 to 61; settings: ip
Mus musculus [12] = assay: In vivo anticonvulsant activity in male albino mice using the maximal electroshock seizure(MES) test upon intraperitoneal administration, expressed as logarithm of effective dose; value ranges from 2.01 to 2.63
Mus musculus [13] = assay: In vivo anticonvulsant activity in male albino mice using the maximal electroshock seizure(MES) test upon intraperitoneal administration, expressed as logarithm of effective dose; value ranges from 2.63 to 3.12; procedure, shortened: as §2
Mus musculus [14] = assay: In vivo anticonvulsant activity in male albino mice using the maximal electroshock seizure(MES) test upon intraperitoneal administration (exp-1); settings: ip; procedure, shortened: as §2
Mus musculus [15] = assay: In vivo anticonvulsant activity in male albino mice using the maximal electroshock seizure(MES) test upon intraperitoneal administration (exp-2); settings: ip; procedure, shortened: as §2
Mus musculus [16] = assay: In vivo anticonvulsant activity in male albino mice using the maximal electroshock (MES) test after intraperitoneal administration; settings: ip; procedure, shortened: as §2
Mus musculus [17] = assay: In vivo anticonvulsant activity in male albino mice using the maximal electroshock (MES) test after intraperitoneal administration; value ranges from 21.4-40.8; settings: ip
Mus musculus [18] = assay: In vivo anticonvulsant activity in male albino mice using the maximal electroshock (MES) test after intraperitoneal administration; value ranges from 457.7-715; settings: ip
Mus musculus [19] = assay: In vivo anticonvulsant activity in male albino mice using the maximal electroshock seizure(MES) test upon intraperitoneal administration; value ranges from 44.4 to 59.9; settings: ip
Mus musculus [20] = assay: In vivo anticonvulsant activity in male albino mice using the maximal electroshock (MES) test after intraperitoneal administration; value ranges from 76.8-120; settings: ip; procedure, shortened: as §2
Mus musculus [21] = assay: In vivo anticonvulsant activity in male albino mice using the maximal electroshock seizure(MES) test upon intraperitoneal administration, expressed as logarithm of effective dose; value ranges from 2.08 to 2.60
Mus musculus [22] = assay: In vivo anticonvulsant activity in male albino mice using the maximal electroshock (MES) test after intraperitoneal administration; value ranges from 26.7-37.8; settings: ip
Mus musculus [23] = assay: In vivo anticonvulsant activity in male albino mice using the maximal electroshock seizure(MES) test upon intraperitoneal administration, expressed as logarithm of effective dose; value ranges from 2.10 to 2.63
Mus musculus [24] = assay: In vivo anticonvulsant activity in male albino mice using the maximal electroshock seizure(MES) test upon intraperitoneal administration; value ranges from 34.9 to 45; settings: ip; procedure, shortened: as §2
Mus musculus [25] = assay: In vivo anticonvulsant activity in male albino mice using the maximal electroshock seizure(MES) test upon intraperitoneal administration; value ranges from 51.9 to 68; settings: ip
Mus musculus [26] = assay: In vivo anticonvulsant activity in male albino mice using the maximal electroshock seizure(MES) test upon intraperitoneal administration; value ranges from 62.5 to 91; settings: ip
Mus musculus [27] = assay: In vivo anticonvulsant activity in male albino mice using the maximal electroshock seizure(MES) test upon intraperitoneal administration, expressed as logarithm of effective dose; value ranges from 2.63 to 3.11
Mus musculus [28] = assay: In vivo anticonvulsant activity in male albino mice using the maximal electroshock seizure(MES) test upon intraperitoneal administration; value ranges from 75.4 to 101; settings: ip
Mus musculus [29] = assay: In vivo anticonvulsant activity in male albino mice using the maximal electroshock seizure(MES) test upon intraperitoneal administration; value ranges from 74.3 to 99.1; settings: ip; procedure, shortened: as §1
Mus musculus [30] = assay: In vivo anticonvulsant activity in male albino mice using the maximal electroshock seizure(MES) test upon intraperitoneal administration; value ranges from 14.6 to 41; settings: ip; procedure, shortened: as §1
Mus musculus [31] = assay: In vivo anticonvulsant activity in male albino mice using the maximal electroshock seizure(MES) test upon intraperitoneal administration; settings: ip; procedure, shortened: as §1

Structure (SMILES)	Log ED50 (Mus musculus [1]) [uM kg-1]	Log ED50 (Mus musculus [3]) [uM kg-1]	further results
CC(=O)NC(C(=O)NCc1ccccc1)N(C)C (stereo not given)	2.26		
CC(=O)NC(N)C(=O)NCc1ccccc1 (stereo not given)	2.47		
CC(=O)NC(C(=O)NCc1ccccc1)N(N)c1ccccc1 (stereo not given)	2.14		ED50 (Mus musculus [2]): 42.8 mg/kg
CC(=O)NC(C(=O)NCc1ccccc1)c1cccs1 (stereo not given)		2.19	
CC(=O)NC(C(=O)NCc1cc(F)ccc1F)c1ccco1 (stereo not given)		1.89	
CC(=O)NC(C(=O)NCc1ccccc1)c1ccc(C)[nH]1 (stereo not given)		2.12	
CC(=O)NC(C(=O)NCc1ccc(F)cc1)c1ccco1 (stereo not given)		1.64	
CC(N)C(=O)NCc1ccccc1 (stereo not given)	3.23		ED50 (Mus musculus [4]): < 300 mg/kg; ED50 (Mus musculus [5]): > 100 mg/kg
CC(=O)NC(C(=O)NCc1ccccc1)n1cccc1 (stereo not given)	2.47		
CC(=O)NC(C(=O)NCc1ccccc1)c1ncccn1 (stereo not given)		1.46	
CCC(=O)NC(COC)C(=O)NCc1ccccc1 (stereo not given)			ED50 (Mus musculus [6]): > 100 mg/kg; ED50 (Mus musculus [7]): < 300 mg/kg; Log ED50 (Mus musculus [8]): 3.06 uM kg-1
C/C(S)=N\C(C(=O)NCc1ccccc1)c1ccco1 (stereo not given)		1.8	
CC(=O)NC(C(=N)NO)C(=O)NCc1ccccc1 (stereo not given)	2.63		ED50 (Mus musculus [9]): 112 mg/kg
CC(=O)NC(C(=O)NCc1cccc(F)c1)c1ccco1 (stereo not given)		1.66	
C=CCC(NC(C)=O)C(=O)NCc1ccccc1 (stereo not given)		2.16	
CC(=O)NC(C(=O)NCc1ccccc1)c1ccccc1 (stereo not given)		2.06	
CON(C)C(NC(C)=O)C(=O)NCc1ccccc1 (stereo not given)	1.4		
CCOCC(NC(C)=O)C(=O)NCc1ccccc1 (stereo not given)		1.81	ED50 (Mus musculus [10]): 17 mg/kg
CONC(NC(C)=O)C(=O)NCc1ccccc1 (stereo not given)	1.39		
COCC(NC(C)=O)C(=O)N(C)Cc1ccccc1 (stereo not given)			ED50 (Mus musculus [6]): > 100 mg/kg; ED50 (Mus musculus [7]): < 300 mg/kg; Log ED50 (Mus musculus [8]): 3.06 uM kg-1

Structure (SMILES)	Log ED50 (Mus musculus [1]) [uM kg-1]	Log ED50 (Mus musculus [3]) [uM kg-1]	further results
CC(=O)NC(O)C(=O)NCc1ccccc1 (stereo not given)	2.56		
COC(NC(C)=O)C(=O)NCc1ccccc1 (stereo not given)	2.62		
CCNC(NC(C)=O)C(=O)NCc1ccccc1 (stereo not given)	2.23		
CC(=O)NC(NNC(=O)OCc1ccccc1)C(=O)NCc1ccccc1 (stereo not given)	2.18		
CNC(NC(C)=O)C(=O)NCc1ccccc1 (stereo not given)	2.28		
CCOC(NC(C)=O)C(=O)NCc1ccccc1 (stereo not given)	2.39		
CC(=O)NC(C(=O)NCc1ccccc1)c1ccc[nH]1 (stereo not given)		1.77	
CC(=O)NC(C(=O)NCc1ccccc1)c1ccco1 (stereo not given)		1.58	
O=C(NCc1ccccc1)C1CCCCN1 (stereo not given)		2.38	ED50 (Mus musculus [11]): 53 mg/kg
COCC(NC=O)C(=O)NCc1ccccc1 (stereo not given)			ED50 (Mus musculus [6]): > 30 mg/kg; Log ED50 (Mus musculus [12]): 2.63 uM kg-1; ED50 (Mus musculus [7]): < 100 mg/kg
CCC(NC(C)=O)C(=O)NCc1ccccc1 (stereo not given)			Log ED50 (Mus musculus [13]): 3.12 uM kg-1; ED50 (Mus musculus [14]): > 100 mg/kg; ED50 (Mus musculus [15]): < 300 mg/kg
CC(=O)NC(Nc1ccc(N)cc1)C(=O)NCc1ccccc1 (stereo not given)	2.75		ED50 (Mus musculus [16]): 176 mg/kg
CC(=O)NC(C(=O)NCc1ccccc1F)c1ccco1 (stereo not given)		2.14	
CNC(C)C(=O)NCc1ccccc1 (stereo not given)	2.21		ED50 (Mus musculus [17]): 31.2 mg/kg
CC(=O)NC(C(=N)NOC(C)=O)C(=O)NCc1ccccc1 (stereo not given)	2.66		ED50 (Mus musculus [18]): 140 mg/kg
CC(=O)NC(C(=O)NCc1ccccc1)C1CCCO1 (stereo not given)		2.27	ED50 (Mus musculus [19]): 51.7 mg/kg
C=CC(=O)NC(COC)C(=O)NCc1ccccc1 (stereo not given)			ED50 (Mus musculus [6]): > 100 mg/kg; ED50 (Mus musculus [7]): < 300 mg/kg; Log ED50 (Mus musculus [8]): 3.06 uM kg-1
CC(=O)NC(Nc1cccc(N)c1)C(=O)NCc1ccccc1 (stereo not given)	2.5		ED50 (Mus musculus [20]): 98.6 mg/kg
CCC(C(=O)NCc1ccccc1)N(C)C(C)=O (stereo not given)			ED50 (Mus musculus [6]): > 30 mg/kg; Log ED50 (Mus musculus [21]): 2.6 uM kg-1; ED50 (Mus musculus [7]): < 100 mg/kg
CC(=O)NC(C(=O)NCc1ccccc1)n1cccn1 (stereo not given)	1.78		

Structure (SMILES)	Log ED50 (Mus musculus [1]) [uM kg-1]	Log ED50 (Mus musculus [3]) [uM kg-1]	further results
CC(=O)NC(C(=O)NCc1ccccc1)c1ccccn1 (stereo not given)		1.58	
CC(=O)NC(C(=O)NCc1ccccc1)N1CC=CO1 (stereo not given)	2.05		ED50 (Mus musculus [22]): 31.4 mg/kg
CC(=O)N(C)C(C)C(=O)NCc1ccccc1 (stereo not given)			ED50 (Mus musculus [14]): > 30 mg/kg; ED50 (Mus musculus [15]): < 100 mg/kg; Log ED50 (Mus musculus [23]): 2.63 uM kg-1
CCCC(NC(C)=O)C(=O)NCc1ccccc1 (stereo not given)		2.19	ED50 (Mus musculus [24]): 38.4 mg/kg
CC(=O)NC(=O)NCc1ccccc1		2.5	ED50 (Mus musculus [25]): 60.1 mg/kg
CC(=O)NC(C(=O)NCc1ccccc1)c1cnccn1 (stereo not given)		1.72	
CC(=O)NC(C)C(=O)NCc1cccc(F)c1 (stereo not given)		2.51	ED50 (Mus musculus [26]): 77.3 mg/kg
CC(=O)NC(C(=O)NCc1ccccc1)c1ncco1 (stereo not given)		1.58	
CC(=O)NC(C)C(=O)N(C)Cc1ccccc1 (stereo not given)			ED50 (Mus musculus [6]): > 100 mg/kg; Log ED50 (Mus musculus [27]): 3.11 uM kg-1; ED50 (Mus musculus [7]): < 300 mg/kg
CCC(NC)C(=O)NCc1ccccc1 (stereo not given)	2.69		ED50 (Mus musculus [4]): < 100 mg/kg; ED50 (Mus musculus [5]): > 30 mg/kg
CCCC(N)C(=O)NCc1ccccc1 (stereo not given)	2.69		ED50 (Mus musculus [4]): < 100 mg/kg; ED50 (Mus musculus [5]): > 30 mg/kg
CC(=O)NC(C(=N)S)C(=O)NCc1ccccc1 (stereo not given)		2.51	ED50 (Mus musculus [28]): 86.2 mg/kg
CC(=O)NC(C(=O)NCc1ccccc1)c1nccs1 (stereo not given)		1.62	
CCN(C(C)=O)C(C)C(=O)NCc1ccccc1 (stereo not given)		2.53	ED50 (Mus musculus [29]): 85 mg/kg
CN1CSCC1C(=O)NCc1ccccc1 (stereo not given)		2.09	ED50 (Mus musculus [30]): 29.1 mg/kg
CC(=O)NCC(C)C(=O)NCc1ccccc1 (stereo not given)		3.06	ED50 (Mus musculus [31]): 270 mg/kg
CC(=O)NC(C(=O)NCc1ccccc1)c1ccsc1 (stereo not given)		2.48	
CC(=O)NC(C(=O)NCc1ccccc1)c1ccc(C)o1 (stereo not given)		1.83	
CC(=O)NC(C)C(=O)NCCCc1ccccc1 (stereo not given)	2.55		ED50 (Mus musculus [16]): 87.6 mg/kg
CC(=O)NC(C)C(=O)NCc1ccccc1 (racemic)		2.54	
